Consider 90 molecules from PubChem BioAssay AID1448 (The Scripps Research Institute Molecular Screening Center, 2008).

The structures appear in SMILES notation. About 630 (0.29%) of roughly 220,000 compounds were called active. What follows is part of a selection rich in actives, with near analogues and random picks from the rest. Values without a mark were called inactive.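 The calls were made as follows: active = activation above its plate's cutoff, the mean activation of the plate's test wells plus 3 SD (cut at about 12% in these data); inactive = the rest.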

Chain of Mucolipin-3 (Homo sapiens) (Q8TDD5 whole entry, looked up): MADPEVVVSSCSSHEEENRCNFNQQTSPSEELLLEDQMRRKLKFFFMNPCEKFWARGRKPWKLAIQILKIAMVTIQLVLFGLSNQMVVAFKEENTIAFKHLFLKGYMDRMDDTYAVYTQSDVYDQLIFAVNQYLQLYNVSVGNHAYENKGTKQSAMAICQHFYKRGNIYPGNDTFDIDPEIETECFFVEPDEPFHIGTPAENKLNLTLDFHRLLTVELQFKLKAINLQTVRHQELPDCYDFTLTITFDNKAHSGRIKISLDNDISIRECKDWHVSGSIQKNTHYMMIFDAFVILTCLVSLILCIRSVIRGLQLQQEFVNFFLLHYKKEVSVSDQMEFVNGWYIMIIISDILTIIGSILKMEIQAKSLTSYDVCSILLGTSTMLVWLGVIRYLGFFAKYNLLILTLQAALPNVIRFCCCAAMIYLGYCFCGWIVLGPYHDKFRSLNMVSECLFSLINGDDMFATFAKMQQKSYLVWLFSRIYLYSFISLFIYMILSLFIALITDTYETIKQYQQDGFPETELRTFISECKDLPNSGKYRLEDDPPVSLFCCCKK

This test addresses Mucolipin-3 (Homo sapiens) (UniProt Q8TDD5). Briefly: activators of mucolipin-3 cation channel – cell-based, HEK293 TRPML3-YFP, Fluo-8 calcium fluorescence, 3 µM, primary screen (AID 1448). To be noted: at 3 µM, stronger effect = higher value, 100% = the carbachol control signal. A digest of the protocol: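 Test system – HEK293 line with stable expression of human TRPML3-YFP channel · Control set – carbachol 87 µM final as high control (100%), DMSO as low control (0%) · Signal – Fluo-8 calcium dye fluorescence, ex 470-495, em 515-575 nm · Incubation – 1-h 37 °C dye load, 5-s basal, 120-s post-compound reads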
As to `CN(CCc1ccccn1)S(=O)(=O)c1ccc2c3c(cccc13)C(=O)N2`, the activation was 0.24%. With `COc1cc2nc(CN(C)Cc3ccc(F)cc3)[nH]c(=O)c2cc1OC`, the activation is 0.67%. As to `COc1ccc(NC(=O)Cn2c(=O)n(Cc3ccco3)c(=O)c3ccccc32)cc1`, the activation was 0.61%. For `Cc1onc(-c2ccccc2)c1C(=O)NNC(=S)NC(=O)c1ccc(F)cc1`, the activation was 1.79%.

On to `CCC(C)(C)NC(=O)C(c1ccc(O)cc1)N(C(=O)Cn1nnc2ccccc21)c1ccc(NC(C)=O)cc1` (stereo not given), for which the activation was 0.14%.

Turning to `CCCc1nnc(SCC(=O)N2C(C)CCCC2C)n1CC` (stereo not given), the activation was 20.2% (active).

`COCCNc1nc2nonc2nc1N1CCCC1c1nccs1` (stereo not given): the activation was 0.19%. As for `COc1cc(OC)c(-n2c(C)cc(C=O)c2C)cc1Cl`, the activation was -0.32%. As for `C[C@@H](NC(=O)OC(C)(C)C)c1nnc(S(=O)(=O)Cc2ccccc2)o1`, the activation was 1.12%. Regarding `NS(=O)(=O)c1ccc(NC(=S)NNC(=O)c2cccs2)cc1`, the activation is -0.19%. Then `CC1CCCC(C)N1C(=O)CN1CCN(c2nc(-c3ccc(F)cc3)cs2)CC1` (stereo not given), with 12.9% (active); and `Cc1cccc(-n2cnc(C(=O)NNC(=S)Nc3ccccc3)c2)n1`, with 0.89%.

With `COc1cc(OC)cc(C(=O)N[C@H](C(=O)OCC(=O)NC(C)c2ccccc2)C(C)C)c1` (stereo not given in full), the activation is 17.2% (active). Then `COc1ccc(N2C(=O)c3cccc4cccc(c34)C2=O)nn1`, with -0.51%.

`Cc1ccc(NC(=O)CN(C)CC(=O)Nc2cccc(F)c2)cc1[N+](=O)[O-]`: the activation is 4.13%. For the molecule `COc1ccc(N2C(=O)/C(=C\c3ccco3)N=C2SCC(N)=O)cc1Cl`, the activation was 0.09%. In the case of `COC(=O)CCC(=O)N1CCCC(CO)(Cc2ccccc2)C1` (stereo not given), the activation was 0.26%.

Take `Cc1ccc2c(c1)-c1c(ssc1=S)C(C)(C)N2C(=O)CN1C(=O)c2ccccc2C1=O`: the activation is -0.04%. Regarding `Oc1ccc2ccc3cccc[n+]3c2c1`, the activation is 14.6% (active). As to `c1ccc2c(CSCc3nc4ccccc4[nH]3)cccc2c1`, the activation is 0.61%. For the molecule `Cc1ccc(N2C(=O)C3CC3C2=O)cc1` (stereo not given), the activation was 0.72%.

For `Cc1nonc1C1CCCN1Cc1nc(-c2ccc(F)cc2F)oc1C` (stereo not given), the activation was 0.58%. With `COc1ccc(C2(CNC(=O)C(c3ccccc3)c3ccccc3)CCOCC2)cc1OC`, the activation was 0%. For the molecule `COc1ccc(S(=O)(=O)N2CCCCC2)cc1Br`, the activation was 9.19%. As to `CC(=O)OC(C)C[N+](C)(C)C` (stereo not given), the activation was 78.4% (active). In the case of `CC(NC(=O)COC(=O)c1ccc2c(c1)OCO2)c1ccccc1` (stereo not given), the activation was -0.07%. Then `CCc1ccc2ncc(C(=O)c3ccccc3)c(N3CCOCC3)c2c1`, with -0.05%; and `CCCCC(=O)NNC(=S)NC(=O)C(c1ccccc1)c1ccccc1`, with 74.5% (active). With `COCc1cc(=O)[nH]c(SC)n1`, the activation was 0.74%. In the case of `COc1ccc(S(=O)(=O)N2CCOCC2)c(C)c1C`, the activation is 0.66%.

`O=C(CSc1nncn1-c1cccnc1)N1CCOCC1`: the activation is 0.63%. Then `COc1ccc(C[C@H]2CN3C(=NC[C@H]3C)N2CCNC(=O)CCC2CCCCC2)cc1`, with 0.4%; and `Cn1cccc1/C=N/NC(=O)c1ccc(OC(F)(F)C(F)F)cc1`, with 0.29%. For `O=C(CC(=O)Nc1ccc(Cl)c(Cl)c1)N/N=C/c1ccc(O)cc1`, the activation is 0.24%. Turning to `c1csc(-c2nnc(COc3ccc4c(c3)OCO4)o2)c1`, the activation was 0.41%. As to `Cc1sc2ncnc(Sc3nc4ccccc4s3)c2c1C`, the activation was 0.98%. In the case of `CCOc1ccc(NC(=O)NNC(=O)c2ccc(Cl)cc2Cl)cc1`, the activation was 0.56%. Take `CCC(C)(C)c1ccc(OCC(=O)N(C)C)c(C(C)(C)CC)c1`: the activation is 0.49%.

In the case of `c1ccc2c(C[n+]3csc4ccccc43)cccc2c1`, the activation is 34.1% (active).

Consider `O=C(c1nnc(-c2ccc(Cl)cc2)o1)C1CCCC1`, for which the activation was 0.06%. Then `Cc1ccc(O)c(NC(=O)COc2cc(C)ccc2C)c1`, with 0.83%. On to `COc1cc(OC)c(-n2cc(-c3ccc(Cl)cc3)[nH]c2=O)cc1Cl`, for which the activation was 12.1% (active). For the molecule `CC(C)CNC(=O)C(=O)Nc1ccc(N(C)C)cc1`, the activation is 1.3%. On to `Cc1cccn2c(=O)c(/C=C3\SC(=S)N(CC(C)C)C3=O)c(NCCCOC(C)C)nc12`, for which the activation is 0.65%.

With `Cc1cccc(C)c1N1CCN(S(=O)(=O)N2CCCCC2)CC1`, the activation was 57.5% (active). Take `Cc1ccc(O)c(NC(=S)NC(=O)COc2ccc(Br)cc2)c1`: the activation is 20.5% (active). Regarding `O=C(CSc1nnc(-c2ccccc2)o1)N1CCOCC1`, the activation is 0.92%. For `CC1CCCC(NC(=O)COC(=O)[C@@H]2CC(O)CN2S(=O)(=O)c2ccc3c(c2)OCCO3)C1C` (stereo not given in full), the activation was 0.86%. As to `CCN(CC)S(=O)(=O)c1cc([N+](=O)[O-])ccc1N=Nc1c(O)n(C)c2ccccc12`, the activation was 0.98%.

Turning to `Cc1ccccc1C(=O)NNC(=O)CN1C(=O)c2ccccc2C1=O`, the activation is 1.17%. As to `NNC(=O)c1cccc(COCC(F)(F)C(F)F)c1`, the activation was 0.05%. `O=C(CC(O)(C(F)(F)F)C(F)(F)F)Nc1ccc(Cl)c(Cl)c1`: the activation is 17.3% (active). On to `O=C(Nc1nc2ccc([N+](=O)[O-])cc2s1)c1ccncc1`, for which the activation is 1.14%.

As for `CC(/C=C/c1ccco1)=N/NC(=O)C1COc2ccccc2O1` (stereo not given), the activation is 1.2%.

In the case of `O=C(CSc1nnc2n1CCCN2)c1ccccc1`, the activation is 0.51%. As to `COc1cccc2c(=O)n(CC(=O)N3CCCCCC3)ccc12`, the activation is 0.82%.

Take `CCOC(=O)C1=C(NC(=S)NC(=O)c2ccccc2)c2ccccc2CC1(C)C`: the activation was 43.3% (active). As to `Cc1cccc(C)c1N1CCN(S(=O)(=O)N2CCOCC2)CC1`, the activation is 1.69%. Regarding `CC(NC(=O)COC(=O)C1CCN(S(=O)(=O)c2ccccc2C(F)(F)F)CC1)c1ccccc1` (stereo not given), the activation is -0.74%.

As to `CN(CC(=O)Nc1cccc(F)c1)CC(=O)Nc1cccc([N+](=O)[O-])c1`, the activation is 26.9% (active). For the molecule `COCCCNC(=S)NC(=O)c1ccccc1`, the activation was 0.01%. Then `COc1ccc(S(=O)(=O)N(C)CC(=O)N2CCCC2)cc1Cl`, with 0.85%; and `Cc1nc2sc(C(=O)c3ccccc3)c(N)c2c2c1CCCC2`, with -0.35%; and `CCOc1ccc(Br)cc1S(=O)(=O)N1CCC(C(=O)O)CC1`, with 1.07%. In the case of `Cc1cc2c(cc1C)N(C(=O)CN1C(=O)c3ccccc3C1=O)C(C)(C)c1ssc(=S)c1-2` it was 81.4% (active). With `COc1ccc(N=C(C)c2sc3ccccc3c2O)cc1`, the activation was 2.16%.

As for `C=CCNC(=O)COC(=O)CNC(=O)c1cc(Cl)cc([N+](=O)[O-])c1`, the activation is 0.51%. Turning to `O=C(Nc1ccccc1C(=O)O)c1cc(S(=O)(=O)N2CCCCC2)cs1`, the activation was -0.64%. Regarding `CC1=NN(Cc2ccccc2)C(=O)/C1=C/c1ccc(N(C)C)cc1`, the activation was -2.14%.

For `NS(=O)(=O)c1ccc(NC(=O)COC(=O)c2ccc(Cl)nc2)cc1`, the activation was 0.29%. Consider `COc1ccc(OCCCn2cccc2/C=C2/C(=N)N3OC(C)=CC3=NC2=O)cc1`, for which the activation is 1.97%.

Consider `Cc1nnc(C)c2c(C)n(N)c(C)c12`, for which the activation was 0.94%.

On to `O=C(CSc1nc2ccc(Nc3nc(N4CCOCC4)nc(N4CCOCC4)n3)cc2s1)NCc1ccco1`, for which the activation was 0.56%. With `CCOC(=O)c1c(-c2ccccc2)csc1NC(=S)NC(=O)c1ccccc1`, the activation was -0.33%. In the case of `COc1ccc(F)cc1S(=O)(=O)N1CCCCC1`, the activation was 0.95%.

On to `CN(Cc1cc2cc(F)ccc2[nH]1)Cc1nc(-c2cnccn2)no1`, for which the activation was 0.76%. `CN(C)c1ccc(/C=C2\NC(=S)N(Cc3ccccc3)C2=O)cc1`: the activation is 19.5% (active). Regarding `Cn1c(SCC(=O)c2ccc(F)cc2)nnc1-c1ccccn1`, the activation was -0.33%. In the case of `COc1ccc(CNC(=O)CN(Cc2ccc(Cl)cc2)S(C)(=O)=O)cc1`, the activation is 0.83%. For the molecule `CCOCC(=O)Nc1ncc(S(=O)(=O)c2ccc([N+](=O)[O-])cc2)s1`, the activation is 2.38%. Take `O=C(Nc1ccccc1N1CCOCC1)c1csc2c1CCCC2`: the activation was -1.45%.

In the case of `CC(CC(=O)C1C(C)C=CCC1(C)C)NNC(N)=O` (stereo not given), the activation is 0.6%.

For `C/C(=N\Nc1nc(N2CCOCC2)nc(N2CCOCC2)n1)c1ccc([N+](=O)[O-])cc1`, the activation is 0.78%. For the molecule `CCCC(=O)Nc1ccc2c(c1)nc(CCNC(=O)c1ccco1)n2C`, the activation is 0.81%. Regarding `CCOc1cc(/C=C2/C(=N)N3OC(C)=CC3=NC2=O)ccc1OC`, the activation is 0.9%.

`CC(C)CCC(C)NC(=O)c1ccc2nccnc2c1` (stereo not given): the activation is -0.61%. As to `CCN(CC)C(=O)CSc1nc2ccccc2n1CC(=O)N1CCN(c2ccccc2OC)CC1`, the activation is -0.02%. For `CCN1/C(=C\c2ccc3ccccc3[n+]2CC)Sc2cc(C)ccc21`, the activation was 16.6% (active). In the case of `CCCC(=O)Nc1cccc(NC(=S)NC(=O)C(C)Oc2ccc(Cl)cc2Cl)c1` (stereo not given), the activation is 0.1%. On to `O=S(=O)(c1cccc2nonc12)N1CCN(c2cccc(Cl)c2)CC1`, for which the activation is 0.52%.
